From ChEMBL document CHEMBL4130629 (J Med Chem, 2018)
In brackets after ≈: the same amount, converted by molar mass.

Tests used:
Canis familiaris [1] = assay: Oral bioavailability in beagle dog assessed as BMS-626529 formation at 5 mg/kg; type: ADME, organism-based, Canis lupus familiaris; conditions: in vivo
[2] = system: Human immunodeficiency virus 1; assay: Antiviral activity against recombinant pseudotyped HIV1 subtype B infected in human U87 cells expressing CD4/CCR5/CXCR4 by luciferase reporter gene assay; type: functional, organism-based; conditions: Human immunodeficiency virus 1, subtype B, U-87 MG
[3] = system: Human immunodeficiency virus 1; assay: Antiviral activity against recombinant pseudotyped HIV1 subtype C infected in human U87 cells expressing CD4/CCR5/CXCR4 by luciferase reporter gene assay; type: functional, organism-based; conditions: Human immunodeficiency virus 1, subtype C, U-87 MG
MT2 = assay: Cytotoxicity against human MT2 cells assessed as decrease in cell viability after 3 days […]; type: functional; conditions: MT2, 72 h
[4] = Permeability in human Caco2 cells; type: ADME, cell-based; conditions: Caco-2, read-out: permeability
[5] = system: Human immunodeficiency virus 1; assay: Antiviral activity against recombinant pseudotyped HIV1 subtype A infected in human U87 cells expressing CD4/CCR5/CXCR4 by luciferase reporter gene assay; type: functional, organism-based; conditions: Human immunodeficiency virus 1, subtype A, U-87 MG
[6] = Drug uptake in Sprague-Dawley rat plasma assessed as BMS-626529 level at 200 mg/kg, po after 3 hrs; type: ADME, organism-based; conditions: in vivo
[7] = molecular target: Envelope glycoprotein gp160 (Human immunodeficiency virus 1) (UniProt Q6QLK5); assay: Binding affinity to HIV-1 JRFL gp120 assessed as half life for dissociation
Chain of Envelope glycoprotein gp160 (Human immunodeficiency virus 1) (Q6QLK5 1-814): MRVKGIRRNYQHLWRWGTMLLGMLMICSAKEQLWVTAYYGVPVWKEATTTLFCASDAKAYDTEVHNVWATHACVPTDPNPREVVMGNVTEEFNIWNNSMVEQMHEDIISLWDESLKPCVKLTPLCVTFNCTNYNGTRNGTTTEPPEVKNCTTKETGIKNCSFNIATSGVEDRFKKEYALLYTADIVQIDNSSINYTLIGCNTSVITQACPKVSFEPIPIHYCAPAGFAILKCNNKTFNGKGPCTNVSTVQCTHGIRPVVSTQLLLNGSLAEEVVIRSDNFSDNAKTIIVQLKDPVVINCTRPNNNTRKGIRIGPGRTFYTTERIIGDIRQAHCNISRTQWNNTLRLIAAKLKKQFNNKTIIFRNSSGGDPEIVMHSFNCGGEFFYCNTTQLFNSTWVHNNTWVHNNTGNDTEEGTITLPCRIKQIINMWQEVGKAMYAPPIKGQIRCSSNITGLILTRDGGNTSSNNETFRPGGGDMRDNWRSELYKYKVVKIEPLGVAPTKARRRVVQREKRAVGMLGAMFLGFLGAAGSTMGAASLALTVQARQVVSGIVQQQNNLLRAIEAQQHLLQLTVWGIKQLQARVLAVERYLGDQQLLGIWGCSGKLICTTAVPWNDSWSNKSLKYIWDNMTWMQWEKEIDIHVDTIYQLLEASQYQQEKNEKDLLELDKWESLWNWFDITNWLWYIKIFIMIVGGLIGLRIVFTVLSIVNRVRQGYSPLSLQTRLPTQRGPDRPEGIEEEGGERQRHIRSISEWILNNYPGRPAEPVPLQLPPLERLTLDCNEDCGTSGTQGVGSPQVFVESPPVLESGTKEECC

[8] = Aqueous solubility of the compound at pH 10; type: physicochemical; conditions: buffer
Procedure, shortened: (§1)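 Crystalline solid sample; aqueous solubility measured in buffers at the stated pH.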

[9] = AUC in beagle dog at 5 mg/kg, po; type: ADME, organism-based, Canis lupus familiaris; conditions: in vivo
Procedure, shortened: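 Crossover study in three male beagle dogs (12 ± 0.4 kg) with a one-week washout between routes; dosed in PEG-400/ethanol (90/10) with pH adjusted by 0.1 N NaOH. After an overnight fast, 5 mg/kg was given by oral gavage. Serial blood was drawn before dosing and at 15–1440 min.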

[10] = Drug uptake in Sprague-Dawley rat plasma assessed as BMS-626529 level at <= 25 mg/kg, po after 3 hrs; type: ADME, organism-based; conditions: in vivo
Procedure, shortened: (§2)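 Rats were dosed orally with parent (solution in PEG-400/EtOH/0.1 N NaOH at ≤25 mg/kg; suspension at 200 mg/kg) or with prodrug as an aqueous solution. Plasma AUC of the parent drug was compared between the two.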

Cynomolgus monkey = assay: Oral bioavailability in cynomolgus monkey assessed as BMS-626529 formation at 5 mg/kg administered via gavage; type: ADME, organism-based, Macaca fascicularis; conditions: in vivo
[11] = AUC in Sprague-Dawley rat at 5 mg/kg, po after 24 hrs; type: ADME, organism-based; parameters: time < 24 hr, dose 5 mg/kg, route oral; conditions: in vivo
Procedure, shortened: (§3)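 Male Sprague-Dawley rats (300−350 g) with jugular vein and/or bile duct cannulas, n = 3 per route; dosed as a solution in PEG-400/ethanol (90/10). The iv dose was 1 mg/kg given as a 0.5 min bolus, with jugular blood sampled from 2 to 1440 min. The po dose was 5 mg/kg after an overnight fast, sampled from 15 to 1440 min. Plasma was taken from EDTA blood.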

[12] = Aqueous solubility of the compound at pH 1; type: physicochemical; conditions: buffer; procedure, shortened: as §1
Rattus norvegicus = assay: Oral bioavailability in Sprague-Dawley rat assessed as BMS-626529 formation at 5 mg/kg; type: ADME, organism-based; conditions: in vivo
[13] = Prodrug activation in beagle dog plasma assessed as BMS-626529 formation 125 mg/kg, po bid; type: organism-based, Canis lupus familiaris; conditions: in vivo
[14] = molecular target: T1, Alkaline phosphatase, placental type (Homo sapiens, UniProt P05187); assay: Prodrug activation assessed as human placental alkaline phosphatase mediated BMS-626529 formation; conditions: isolated protein
T1 sequence (P05187 whole entry): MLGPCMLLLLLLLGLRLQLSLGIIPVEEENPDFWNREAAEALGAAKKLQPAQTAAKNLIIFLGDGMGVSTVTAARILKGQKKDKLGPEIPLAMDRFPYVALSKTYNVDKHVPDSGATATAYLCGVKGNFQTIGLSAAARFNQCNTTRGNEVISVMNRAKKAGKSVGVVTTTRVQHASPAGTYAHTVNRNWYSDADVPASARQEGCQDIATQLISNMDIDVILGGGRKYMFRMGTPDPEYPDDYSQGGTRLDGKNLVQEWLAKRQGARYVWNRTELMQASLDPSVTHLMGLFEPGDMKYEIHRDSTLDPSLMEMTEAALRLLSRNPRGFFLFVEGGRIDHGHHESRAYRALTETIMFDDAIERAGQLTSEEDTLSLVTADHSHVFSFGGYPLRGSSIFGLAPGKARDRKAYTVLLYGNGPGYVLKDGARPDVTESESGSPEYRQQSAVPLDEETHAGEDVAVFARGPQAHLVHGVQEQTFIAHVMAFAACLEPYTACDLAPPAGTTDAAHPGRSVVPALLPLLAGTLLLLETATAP

[15] = Stability of the compound under neutral condition at 37 degC after 24 hrs; type: physicochemical
Procedure, shortened: (§4)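 Aqueous solubility was measured across pH 1.5–8.2 at room temperature. Solution stability under acidic and neutral conditions, and solid-state stability, were followed for at least 24 h at 37 °C.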

[16] = Prodrug activation in Sprague-Dawley rat plasma assessed as BMS-626529 formation at 200 mg/kg, po after 3 hrs; type: organism-based; conditions: in vivo; procedure, shortened: as §2
Homo sapiens = assay: Prodrug activation in normal healthy human assessed as BMS-626529 formation at 100 to 1000 mg dosed as standard capsule formulation; type: organism-based; conditions: in vivo, po
Procedure, shortened: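 Single ascending dose phase 1 trial in normal healthy volunteers: prodrug given as a standard capsule at 100, 200, 400, 600, 800 and 1000 mg. Plasma exposure of the parent drug was measured.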

[17] = molecular target: T1, Alkaline phosphatase, placental type; assay: Prodrug activation in human hepatocytes assessed as BMS-626529 formation; type: cell-based
[18] = Stability of the compound under acidic condition at 37 degC after 24 hrs; type: physicochemical; procedure, shortened: as §4
[19] = Prodrug activation in Sprague-Dawley rat plasma assessed as BMS-626529 formation at <= 25 mg/kg, po after 3 hrs; type: organism-based; conditions: in vivo; procedure, shortened: as §2
[20] = Stability of the compound in solid state at 37 degC after 24 hrs; type: physicochemical; procedure, shortened: as §4
Canis familiaris [21] = assay: Toxicity in beagle dog assessed as rapid emesis at 250 mg/kg, po qd; type: organism-based, Canis lupus familiaris; conditions: in vivo
[22] = Prodrug activation in beagle dog plasma assessed as BMS-626529 formation 46 mg/kg, po bid; type: organism-based, Canis lupus familiaris; conditions: in vivo
[23] = Aqueous solubility of the compound at pH 1.5 to 8.2; type: physicochemical; conditions: buffer; procedure, shortened: as §4
[24] = Protein binding in human plasma; type: ADME, cell-free; conditions: read-out: PPB (converted)
[25] = system: Human immunodeficiency virus 1; assay: Antiviral activity against HIV1 infected in patients assessed as reduction in maxmum viral RNA by measuring log10 viral copies at 1800 mg, bid measured at day 8; type: functional
[26] = AUC in cynomolgus monkey at 5 mg/kg, po administered via gavage; type: ADME, organism-based, Macaca fascicularis; conditions: in vivo
Procedure, shortened: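 Crossover study in three male cynomolgus monkeys (10 ± 0.8 kg) with a one-week washout between routes; dosed in PEG-400/ethanol (90/10) with pH adjusted by 0.1 N NaOH. After an overnight fast, 5 mg/kg was given by oral gavage. Serial blood was drawn before dosing and at 15–1440 min.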

[27] = system: Human immunodeficiency virus 1; assay: Antiviral activity against HIV1 infected in patients assessed as reduction in plasma viral load by measuring log10 viral copies at 1800 mg, bid measured at day 8; type: functional
[28] = system: Human immunodeficiency virus 1; assay: Antiviral activity against HIV1 infected in patients assessed as reduction in plasma viral load by measuring log10 viral copies at 800 mg, bid measured at day 8 (reference value: 0.02 log10 copies/ml); type: functional
[29] = system: Human immunodeficiency virus 1; assay: Antiviral activity against ENV pseudotyped CCR5-tropic HIV1 […] infected in human HeLa67 cells after 3 days by luciferase reporter gene assay; type: functional, organism-based; conditions: Human immunodeficiency virus 1, HeLa67, 72 h
Procedure, shortened: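 Single-cycle infection with env-deleted, luciferase-reporter HIV-1 pseudotyped with the JRFL (CCR5) envelope, supplied by transfection; viral titers normalized by luminescence without compound. HeLa 67 cells were infected in the presence of compounds given as 3-fold serial dilutions made from 30 mM DMSO stocks.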

[30] = Half life in human liver microsomes; type: ADME, microsome
[31] = molecular target: Envelope glycoprotein gp160 (Human immunodeficiency virus 1, UniProt Q6QLK5); assay: Inhibition of [3H]BMS-488043 binding to HIV-1 JRFL gp120 after 1 hr by scintillation counting method
Chain of Envelope glycoprotein gp160 (Q6QLK5 whole entry): as the sequence (Q6QLK5 1-814) above

[32] = system: Human immunodeficiency virus 1; assay: Selectivity ratio of EC50 for ENV pseudotyped CCR5-tropic HIV1 […] in presence of 40%human serum to EC50 for ENV pseudotyped CCR5-tropic HIV1 […] in absence of 40%human serum; type: functional
Procedure, shortened: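 Single-cycle assay: env-deleted HIV-1 firefly-luciferase reporter virus pseudotyped by transfection with the JRFL (CCR5-tropic) envelope; HeLa 67 cells infected with compound (DMSO stocks, 3-fold serial dilutions). Luciferase read 3 days post-infection.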

[33] = system: Human immunodeficiency virus 1; assay: Antiviral activity against HIV1 infected in patients assessed as reduction in maxmum viral RNA by measuring log10 viral copies at 800 mg, bid measured at day 8; type: functional
[34] = Metabolic stability in rat liver microsomes assessed as parent compound remaining after 10 mins; type: ADME, microsome; conditions: read-out: Stability
Procedure, shortened: (§5)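 Compound at 3 μM was incubated with human or rat liver microsomes, and the percentage of parent compound remaining was measured after 10 min.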

[35] = Metabolic stability in human liver microsomes assessed as parent compound remaining after 10 mins; type: ADME, microsome; conditions: read-out: Stability; procedure, shortened: as §5
[36] = Half life in Sprague-Dawley rat at 1 mg/kg, iv; type: ADME, organism-based; conditions: in vivo
Cytochrome P450 3A4 = Cytochrome P450 3A4 (Homo sapiens, UniProt P08684); assay: Inhibition of CYP3A4 (unknown origin); type: ADME
Chain of Cytochrome P450 3A4 (P08684 whole entry): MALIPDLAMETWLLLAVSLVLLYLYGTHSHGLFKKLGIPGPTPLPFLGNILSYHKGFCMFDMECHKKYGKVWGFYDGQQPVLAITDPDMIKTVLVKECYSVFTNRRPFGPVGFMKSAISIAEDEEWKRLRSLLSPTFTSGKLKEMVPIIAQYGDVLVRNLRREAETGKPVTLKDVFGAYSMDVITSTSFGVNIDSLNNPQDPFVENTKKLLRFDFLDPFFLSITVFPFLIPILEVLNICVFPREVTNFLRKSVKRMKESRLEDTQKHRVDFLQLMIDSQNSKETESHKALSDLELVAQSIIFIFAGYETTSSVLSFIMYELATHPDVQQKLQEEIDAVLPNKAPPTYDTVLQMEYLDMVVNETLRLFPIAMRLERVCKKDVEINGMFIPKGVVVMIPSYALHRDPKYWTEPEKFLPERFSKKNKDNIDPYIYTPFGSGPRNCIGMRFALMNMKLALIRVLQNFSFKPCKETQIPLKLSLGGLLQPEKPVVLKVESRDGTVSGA

[37] = Oral bioavailability in Sprague-Dawley rat at 5 mg/kg; type: ADME, organism-based; conditions: in vivo; procedure, shortened: as §3
[38] = Volume of distribution at steady state in Sprague-Dawley rat at 1 mg/kg, iv; type: ADME, organism-based; conditions: in vivo, read-out: Vdss; procedure, shortened: as §3

## COc1cnc(-n2cnc(C)n2)c2[nH]cc(C(=O)C(=O)N3CCN(C(=O)c4ccccc4)CC3)c12
Canis familiaris [1]
  bioavailability: 80 to 122%
[2]
  IC50: 4.59 nM
[3]
  IC50: 7.09 nM
MT2
  CC50: > 300000 nM
[4]
  Papp: 18.2 ×10⁻⁶ cm/s
[5]
  IC50: 87.9 nM
[6]
  Drug uptake: Active
[7]
  T1/2: 7.63 h
[8]
  solubility: 70 µg/mL (≈ 148 µM)
[9]
  AUC: 61 µM·h
[10]
  Drug uptake: Active
Cynomolgus monkey
  bioavailability: 80 to 122%
[11]
  AUC at 24 h: 111 µM·h
[12]
  solubility: 50 µg/mL (≈ 106 µM)
Rattus norvegicus
  bioavailability: 80 to 122%

## COc1cnc(-n2cnc(C)n2)c2c1c(C(=O)C(=O)N1CCN(C(=O)c3ccccc3)CC1)cn2COP(=O)(O)O.NC(CO)(CO)CO [FOSTEMSAVIR TROMETHAMINE]
[13]
  Drug metabolism: Metabolite_Detected
[14]
  Drug metabolism: Metabolite_Detected
[15]
  Stability: Stable
[16]
  Drug metabolism: Metabolite_Detected
Homo sapiens
  Drug metabolism: Dose-dependent effect
[17]
  Drug metabolism: Metabolite_Detected
[18]
  Stability: Stable
[19]
  Drug metabolism: Metabolite_Detected
[20]
  Stability: Stable
Canis familiaris [21]
  Activity: Toxic
[22]
  Drug metabolism: Metabolite_Detected
[23]
  solubility: > 11000 µg/mL

## COc1ncc(OC)c2c(C(=O)C(=O)N3CCN(C(=O)c4ccccc4)CC3)c[nH]c12
[24]
  fraction unbound: 0.05
MT2
  CC50: > 300000 nM
[25]
  log(activity): 1.32 /ml
[26]
  AUC: 28 µM·h
[27]
  log(activity): 0.96 /ml
[7]
  T1/2: 0.717 h
[28]
  log(activity): 0.72 /ml
[29]
  EC50: 0.88 nM
[30]
  half-life: > 1.67 h
[31]
  Kd: 19 nM
[9]
  AUC: 43 µM·h
[32]
  Ratio EC50: 1.9 - 3.7
[11]
  AUC at 24 h: 15 µM·h
[33]
  log(activity): 1.5 /ml

## COc1cnc(-n2cncn2)c2[nH]cc(C(=O)C(=O)N3CCN(C(=O)c4ccccc4)CC3)c12
MT2
  CC50: > 300000 nM
[4]
  Papp: 14.6 ×10⁻⁶ cm/s
[34]
  remaining at 10 min: 97%
[35]
  remaining at 10 min: 83%
[36]
  half-life: 2.6 h
Cytochrome P450 3A4
  IC50: 1000 nM
[29]
  EC50: 0.09 nM
[37]
  bioavailability: 90%
[38]
  Vd: 0.4 L/kg
[11]
  AUC at 24 h: 48.7 µM·h
